Laboratory results: PubChem BioAssay AID624467 (The Scripps Research Institute Molecular Screening Center, 2012)
Where “and” joins values, the source holds several entries; their conditions need not be identical. Identical values can stand only once. Out of some 360,000 compounds screened, about 3,600 (1%) were called active. This is one part of a sample in which actives are shown more often than they occur.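 How the source made its calls: active means activation above the mean activation of all test compounds in the run plus 3 SD (cut at about 38% in these data); inactive means the rest.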

Biological target: Trace amine-associated receptor 1 (Homo sapiens) (UniProt Q96RJ0)
Assay: activators of TAAR1 calcium mobilization – Fluo-8 calcium fluorescence, CHO RD-HGA16 cells, primary screen (AID 624467)
Conditions: CHO RD-HGA16 TAAR1, Fluo-8 calcium fluorescence; at 3 µM; active compounds read high; vehicle wells 0%, saturating PEA agonist 100%
In short: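 Assay system – CHO-derived RD-HGA16 cells with stable Gα16 and human TAAR1 · Compound dosing – one-point dosing at 3 µM (nominal) · Incubation – 17-24 h seeding, 75 min 37 °C dye, 30 min RT · Measured by – kinetic Fluo-8 calcium fluorescence · Control set – DMSO vehicle as 0%, PEA at EC100 as 100% · Repeats – single well for each compound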

Sequence of Trace amine-associated receptor 1 (Homo sapiens) (Q96RJ0 whole entry, looked up): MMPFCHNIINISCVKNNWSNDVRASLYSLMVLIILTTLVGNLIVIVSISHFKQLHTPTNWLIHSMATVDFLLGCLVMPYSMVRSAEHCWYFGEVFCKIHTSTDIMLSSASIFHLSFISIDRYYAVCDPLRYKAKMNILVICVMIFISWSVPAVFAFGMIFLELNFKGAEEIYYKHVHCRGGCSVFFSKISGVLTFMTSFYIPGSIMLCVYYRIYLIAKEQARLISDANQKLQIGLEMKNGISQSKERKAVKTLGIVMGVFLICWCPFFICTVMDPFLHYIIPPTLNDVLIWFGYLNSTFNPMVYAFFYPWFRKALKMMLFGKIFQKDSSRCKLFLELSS

activation, inactive:
CCOC(=O)C1CCN(S(=O)(=O)c2ccc3c(c2)N(C(C)=O)CCO3)CC1 -0.05%
COCCCn1c(SCC(=O)NC2CCCC2)nnc1-c1ccccc1 0.55%
O=C(NC1CCCC1)c1cc(-c2ccccc2)on1 2.47%
CCOC(=O)N1CCN(C(=O)c2ccccc2SCC(=O)NCC2CCCCC2)CC1 2.29%
COc1cc(S(=O)(=O)N2CCN=C2c2ccccc2)ccc1Cl -0.47%
CCOc1ccc(-n2c(SCC(=O)NC3CCS(=O)(=O)C3)nnc2-c2cccnc2)cc1 (stereo not given) -0.1%
C=C1CCC(N(O)c2cc(C)on2)C(=C)CCC2C1CC2(C)C (stereo not given) 2.74%
CN(CCO)C(=O)c1nc[nH]c1C(=O)N(C)Cc1ccccc1 0.95%
Nc1nc2c(ncn2[C@@H]2O[C@H](C(=O)N[C@H](Cc3ccccc3)C(=O)NCC3CCCCC3)[C@@H](O)[C@H]2O)c(=O)[nH]1 2.45%
Nc1c(C(=O)Nc2ccc3c(c2)OCCO3)nnn1Cc1ccccc1 0.57%
COc1ccc2c(c1)C(=O)CC(c1ccccc1)O2 (stereo not given) 5.95%
C[C@H](O)[C@@H]1C(=O)N2CCc3c([nH]c4ccccc34)[C@@H]2C[C@@H]1N(C)C(=O)Nc1ccc(F)cc1 9.88%
COCCCNC(=O)C[C@H]1C[C@@]2(C(=O)OC)C(=C[C@H](C(C)(C)C)O[C@@H]2C)N(Cc2ccc3c(c2)OCO3)C1=O 0.46%
CSc1ccc(CCNC(=O)CS(=O)(=O)Cc2nc(-c3ccccc3F)oc2C)cc1 2.41%
N#CCSc1ccccc1NC(=O)CN1C(=O)NC(CCc2ccccc2)C1=O (stereo not given) 4.54%
CCCc1c(-c2ccccc2F)ncn1Cc1ccccc1OC 5.04%
NC(=O)c1cc(-c2cccnc2)nc2ccc(Br)cc12 0.6%
Cc1cccc(N(C(=O)c2ccc(CN3CCOCC3)o2)C(C(=O)NC2CCCCC2)c2ccc(F)cc2)c1 (stereo not given) 0.09%
CCOc1ccc(C(=O)Nc2nccs2)cc1[N+](=O)[O-] 5.29%
COc1cccc(CC(=O)N2CCN(C(=O)C(=O)c3cccc(C(F)(F)F)c3)CC2)c1 -0.34%
COc1ccc(SSc2ccc(OC)cc2C(=O)O)c(C(=O)O)c1 3.23%
O=C1CCN(C(=O)Nc2ccccc2)N1 3.7%
COC(=O)C1=C(C)N(Cc2ccccc2C(F)(F)F)C(=NCC2CC2)NC1c1cccc(Cl)c1 (stereo not given) 26.6%
CCc1c(-c2ccc(F)cc2)ncn1Cc1cccc(-c2ccccc2)c1 0.6%
CCOC(=O)[C@]12CCCC=C1N(CCC1=CCCCC1)C(=O)[C@H](CC(=O)N1CCOCC1)C2 -0.62%
COCc1nc2ccccc2n1Cc1ccccc1Br 12.1%
Cc1ccc(C)c(-n2nnnc2SCC(=O)c2c(N)n(C)c(=O)n(C)c2=O)c1 2.95%
C/C(=N\NC(=O)CNC(=O)C(c1ccccc1)c1ccccc1)c1ccc(C)cc1 -0.46%
CS(=O)(=O)N(CC(=O)N1CCc2ccccc2C1)c1ccc(Br)cc1 2.37%
Cc1ccc(CNC(=O)Cn2cnc(S(=O)(=O)N3CCCCC3)c2)o1 1.59%
CCCOCC(O)CC(CC)C(=O)NNC(=S)Nc1ccccc1 (stereo not given) 6.99%
O=C1CCN(CCc2ccccc2)CCN1CCOc1ccccc1 19.8%
COc1ccccc1Cc1c(-c2ccc(Cl)cc2)nc2c3ccccc3ccn12 0.7%
CCOC(=O)c1csc(NC(=O)Nc2cccc(OC)c2)n1 14.4%
Cc1cc(CN(C)C(=O)c2cc(COc3ccc(C)c(C)c3)on2)n[nH]1 2.87%
Cc1cc(C(F)F)n2nc(C(=O)Nc3ccc(S(=O)(=O)NC45CC6CC(CC(C6)C4)C5)cc3)nc2n1 6.82%
NC(=O)C1CCN(C(=O)c2cn(-c3ccccc3)nc2-c2cccnc2)CC1 1.55%
C[C@@H]1ON(C)[C@H]2C[C@H]3c4cc(N5CCOCC5)ccc4CCN3C[C@@H]12 2%
COc1ccc(CNS(=O)(=O)c2cc(Br)ccc2Br)cc1 3.49%
CCN(CC)C(=O)CCC(=O)Nc1ccc(C(=O)OC)cc1 4.26%
COC(=O)[C@H](CCSC)NC(=O)Nc1ccc(OC)cc1 -1.88%
CCOC(=O)C1=C(O)/C(=C/c2cc(C)n(-c3ccccc3)c2C)N=C1C 8.89%
COC(=O)C1=C(C(=O)OC)C2C=C(C(C)C)C1C(=O)C2(C)O (stereo not given) 1.68%
O=Cc1c(NCCCN2CCCC2=O)c2ccccc2[nH]c1=O 1.42%
O=C(NCc1ccccc1)[C@@H]1CCCN1C(=O)[C@H]1CCCN1C(=O)c1cccc(Cl)c1 -0.12%
NC(CSC(c1ccccc1)(c1ccccc1)c1ccc(-c2ccccc2)cc1)C(=O)O (stereo not given) 3.19%
O=c1cnnc(Nc2ccccc2F)[nH]1 19.6%
COC(=O)[C@]12C[C@H](CC(=O)NCc3ccccc3)C(=O)N(CCC3=CCCCC3)C1=C[C@H](C(C)(C)C)O[C@@H]2C -2.08%
COCCCN(C(=O)CSCc1ccc(C)cc1)c1c(N)n(Cc2ccccc2)c(=O)[nH]c1=O 0.76%
COc1ccccc1-c1c(C#N)c(N)nc2c1CCC2 -0.25%
Cc1cccc2cc(CN(Cc3nnnn3Cc3ccccc3)C3CCCC3)c(=O)[nH]c12 12%
CC1(C(=O)NS(=O)(=O)c2cccc(OC(F)F)c2)CCN1C(=O)COc1ccc(Cl)cc1 (stereo not given) 1.84%
Cc1ccc(C)c(CN2CCC(CNC(=O)C3CCCN(c4ncnc5c4nc4n5CCCCC4)C3)CC2)c1 (stereo not given) -0.04%
Cc1cc(=O)[nH]c(Nc2cccc(Br)c2)n1 26.1%
CC(=O)c1cccc(NC(=O)N2CCCC2C(=O)NCCc2ccccc2)c1 (stereo not given) 4.48%
CCc1ccc(N2CC(O)=C(c3nc4ccccc4c(=O)[nH]3)C2=N)cc1 7.2%
COc1ccc(CCN(C)C(=O)C23CC4CC(CC(Cl)(C4)C2)C3)cc1OC -1.21%
COC(=O)C1=C(C)N(Cc2cccc(C(F)(F)F)c2)C(=NCc2cccc(C(F)(F)F)c2)NC1c1ccccc1C(F)(F)F (stereo not given) -0.1%
COc1ccc2c(c1)CCc1c(C(=O)N3CCc4ccccc4C3)noc1-2 13.8%
CCOC(=O)N(Cc1ccccc1)C1CC1 3.18%
CSc1ccc(Oc2cccc3c2S(=O)(=O)N([C@H](C)c2ccccc2)C[C@@H](COCc2ccccc2)O3)cc1C -0.58%
COc1ccc(NC(=O)C2(C)Cc3c(-c4ccc(C(N)=O)cc4)ccnc3O2)cc1 (stereo not given) 1.37%
CNC(=O)CSc1nnc(CCc2ccccc2)n1-c1ccccc1 5.04%
O=C(NS(=O)(=O)c1cccs1)[C@H]1O[C@@H](n2ccc(=O)[nH]c2=O)[C@H](O)[C@@H]1O 0.38%
O=C(NCC(c1ccco1)N1CCc2ccccc2C1)c1ccccc1Cl (stereo not given) 12.4%
Cn1cnc2c1c(=O)n(Cc1c(Cl)cccc1Cl)c(=O)n2C 1.55%
COc1cccc(CNC(=O)c2nnn(CC(=O)Nc3cc(C)ccc3C)c2N)c1 2.69%
O=C1NC[C@H](CCCCN2CCN(CCc3ccccc3)C(=O)C2=O)N(CC2CCCCC2)C1=O 1.95%
S=C(Nc1ccc(Br)cc1Cl)NC1CCN(Cc2ccccc2)CC1 18%
CN(O)C(=S)c1ccccc1 4.65%
O=[N+]([O-])c1cc(Cl)cc(/C=N/NC(=S)Nc2cc(S(=O)(=O)N3CCOCC3)ccc2Cl)c1O 0.47%
Cc1cccnc1CCNC(=O)C1CCC(=O)N(Cc2cccc(F)c2)C1 (stereo not given) 0.59%
CCc1nn(CCCN2CCN(c3cccc(Cl)c3)CC2)c(=O)n1CCOc1ccccc1 5.08% and 3.96%

activation, active:
O=C(CSc1nc(-c2ccco2)cc(C(F)(F)F)n1)NCc1cccs1 75.6%
O=[N+]([O-])c1cc(S(=O)(=O)NCCc2ccccn2)ccc1Cl 68.6%
c1ccc(Nc2nc(N3CCOCC3)c3ccccc3n2)cc1 98.4%
S=C(Nc1ccc(Br)cc1)NC1CCN(Cc2ccccc2)CC1 63%
NC(N)=N/N=C/c1ccc(OCc2ccc(Cl)cc2Cl)cc1 84.3%
Cc1ccc(Sc2cc(N3CCOCC3)nc(-c3ccccc3)n2)cc1 48.2%
Nc1cc(OC(=O)c2ccccc2Br)nn1S(=O)(=O)c1ccccc1 78%
c1ccc(C2CNCc3c2ccc2ccccc32)cc1 (stereo not given) 82%
O=C(Nc1ccccc1)Nc1nnc(COc2ccccc2F)s1 49.8%
COc1ccc2cc(-c3[nH]ncc3CNCCn3nc(C)cc3C)ccc2c1 44%
CCC(c1nnnn1Cc1ccco1)N(CCc1ccccc1)Cc1cc2ccc(OC)cc2[nH]c1=O (stereo not given) 100%
Cc1ccc(S(=O)(=O)N(CC(=O)N2CCc3ccccc3C2)c2cccc(Cl)c2)cc1 49.8%
O=C(Nc1ccc(F)cc1)Nc1nnc([C@H]2C[C@H](O)[C@@H](CO)O2)s1 45%
Oc1ccc2ccc3cccc[n+]3c2c1 152%
CC(C)(C)CC(=O)Nc1nc(C(N)Cc2ccc(C(F)(F)F)cc2)cs1 (stereo not given) 63.4%
Cc1nn(C)cc1N1C(=O)c2cccc3c(N)ccc(c23)C1=O 83.9%
Cc1cc(O)ccc1-c1cc(C(=O)NCc2cc(C(F)(F)F)cc(C(F)(F)F)c2)[nH]n1 39.9%
